# According to ChEMBL document CHEMBL4052610, “Evaluation of Dual 5-Lipoxygenase/Microsomal Prostaglandin E2 Synthase-1 Inhibitory Effect of Natural and Synthetic Acronychia-Type Isoprenylated Acetophenones” (J Nat Prod, 2017):
# Activity calls are given as the source filed them. The calls are words filed in the database; no cut-off is given here.
# Assays:
# [1] = target: T1, Polyunsaturated fatty acid 5-lipoxygenase (Homo sapiens, UniProt P09917); test: Inhibition of 5-LO in human peripheral blood neutrophils using arachidonic acid as substrate preincubated for 15 mins followed by substrate addition measured after 10 mins in presence of Ca2+ ionophore A23187 by RP-HPLC analysis
# T1 sequence (P09917 whole entry): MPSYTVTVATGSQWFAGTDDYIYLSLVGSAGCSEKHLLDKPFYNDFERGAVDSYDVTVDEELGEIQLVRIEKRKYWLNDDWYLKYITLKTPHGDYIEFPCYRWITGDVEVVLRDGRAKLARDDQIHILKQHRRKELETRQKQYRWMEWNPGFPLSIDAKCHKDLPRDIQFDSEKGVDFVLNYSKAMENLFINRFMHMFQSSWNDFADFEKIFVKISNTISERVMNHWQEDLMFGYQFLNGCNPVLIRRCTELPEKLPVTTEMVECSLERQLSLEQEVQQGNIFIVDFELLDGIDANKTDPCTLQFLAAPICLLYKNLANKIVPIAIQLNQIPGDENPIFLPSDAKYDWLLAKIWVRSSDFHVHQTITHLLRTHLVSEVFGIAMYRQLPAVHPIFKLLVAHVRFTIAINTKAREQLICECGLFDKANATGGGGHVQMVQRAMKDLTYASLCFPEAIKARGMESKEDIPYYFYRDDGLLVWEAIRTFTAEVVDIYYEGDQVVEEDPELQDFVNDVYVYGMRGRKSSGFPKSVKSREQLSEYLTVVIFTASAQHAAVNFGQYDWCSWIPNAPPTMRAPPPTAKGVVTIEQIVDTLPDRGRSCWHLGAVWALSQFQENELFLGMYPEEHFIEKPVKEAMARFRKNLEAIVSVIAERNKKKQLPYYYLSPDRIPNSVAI
# [2] = target: T2, Polyunsaturated fatty acid 5-lipoxygenase (Homo sapiens) (UniProt P09917); test: Inhibition of human recombinant 5-LO expressed in Escherichia coli MV1190 assessed as residual activity at 10 uM using arachidonic acid as substrate preincubated for 10 mins followed by substrate addition measured after 10 mins by RP-HPLC analysis relative to control
# T2 sequence (whole entry): T1 sequence (P09917 whole entry)
# Procedure, shortened: (§1)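 Human 5-LO expressed in E. coli MV1190, partially purified on ATP-agarose, diluted in PBS with 1 mM EDTA and 1 mM ATP. Held 10 min at 4 °C with compound, warmed 30 s to 37 °C, started with 2 mM CaCl2 plus 20 μM AA. Run 10 min at 37 °C, stopped with methanol. LTB4 trans-isomers and 5-H(p)ETE measured by RP-HPLC. IC50 from 4–5 concentrations; n = 3–4.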
# Prostaglandin E synthase = target: T3, Prostaglandin E synthase (Homo sapiens, UniProt O14684); test: Inhibition of human A549 cell microsomal membrane-derived mPGES-1 assessed as reduction in conversion of PGH2 to PGE2 preincubated for 15 mins followed by PGH2 addition measured after 1 min by RP-HPLC analysis; assay type: cell-based
# T3 sequence (O14684 whole entry): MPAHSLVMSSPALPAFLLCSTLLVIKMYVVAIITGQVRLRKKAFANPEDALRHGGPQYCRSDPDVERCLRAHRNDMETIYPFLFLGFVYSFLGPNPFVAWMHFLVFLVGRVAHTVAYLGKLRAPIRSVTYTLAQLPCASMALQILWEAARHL
# [3] = target: T1, Polyunsaturated fatty acid 5-lipoxygenase; test: Inhibition of human recombinant 5-LO expressed in Escherichia coli MV1190 using arachidonic acid as substrate preincubated for 10 mins followed by substrate addition measured after 10 mins by RP-HPLC analysis; procedure, shortened: as §1
# Neutrophil = test: Cytotoxicity against human neutrophils assessed as reduction in cell viability up to 10 uM up to 30 mins by light microscopic and trypan blue exclusion assay; assay type: cell-based; details: 0.5 h
# Procedure, shortened: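 Isolated human blood neutrophils (dextran sedimentation, Nycoprep, hypotonic lysis) in PBS pH 7.4 with 1 mg/mL glucose and 1 mM CaCl2. Compounds tested up to 10 μM for 30 min. Viability scored by light microscopy with trypan blue exclusion.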
# Mus musculus [4] = test: (§2) Anti inflammatory in CD-1 mouse assessed as reduction in zymosan-induced inflammatory cell infiltration by measuring inflammatory cell level in peritoneal exudates at 10 mg/kg, ip preincubated for 30 mins followed by zymosan addition measured after 4 hrs […] (reference value: 7.3 +/- 0.72 10^6); assay type: functional
# Mus musculus [5] = test: Anti inflammatory activity in CD-1 mouse assessed as reduction in zymosan-induced LTC4 level in peritoneal exudates at 10 mg/kg, ip preincubated for 30 mins followed by zymosan addition measured after 30 mins by enzyme immunoassay relative to control; assay type: functional; design: scale not given: the % may be the effect or the level left
# Mus musculus [6] = test: Anti inflammatory activity in CD-1 mouse assessed as reduction in zymosan-induced LTC4 by measuring LTC4 level in peritoneal exudates at 10 mg/kg, ip preincubated for 30 mins followed by zymosan addition measured after 30 mins by enzyme immunoassay (reference value: 92.2 +/- 12.8 ng/ml); assay type: functional
# Mus musculus [7] = test: Anti inflammatory activity in CD-1 mouse assessed as reduction in zymosan-induced PGE2 by measuring PGE2 level in peritoneal exudates at 10 mg/kg, ip preincubated for 30 mins followed by zymosan addition measured after 30 mins by enzyme immunoassay (reference value: 10.5 +/- 1.34 ng/ml); assay type: functional
# [8] = target: T2, Polyunsaturated fatty acid 5-lipoxygenase (Homo sapiens); test: Reversible inhibition of human recombinant 5-LO expressed in Escherichia coli MV1190 using arachidonic acid as substrate preincubated for 15 mins followed by 10 fold dilution measured after 10 mins by RP-HPLC analysis
# Procedure, shortened: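 Semipurified recombinant human 5-LO in the cell-free assay (2 mM CaCl2, 20 μM AA, 10 min at 37 °C, RP-HPLC read-out). Reversibility tested by wash-out using 10-fold dilution. Means ± SEM, n = 3–4.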
# [9] = target: T2, Polyunsaturated fatty acid 5-lipoxygenase (Homo sapiens); test: Competitive inhibition of human recombinant 5-LO expressed in Escherichia coli MV1190 using different concentration of arachidonic acid as substrate preincubated for 15 mins followed by substrate addition measured after 10 mins by RP-HPLC analysis; details: in the assay text read “preincubated for 10 mins” for “preincubated for 15 mins”
# Procedure, shortened: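 Semipurified recombinant human 5-LO assayed in the cell-free format with CaCl2 and varying AA concentrations, products measured by RP-HPLC. Representative experiment of three independent runs.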
# Mus musculus [10] = test: Anti inflammatory in CD-1 mouse assessed as reduction in zymosan-induced inflammatory cell infiltration level in peritoneal exudates at 10 mg/kg, ip preincubated for 30 mins followed by zymosan addition measured after 4 hr relative to control; assay type: functional; design: scale not given: the % may be the effect or the level left
# Mus musculus [11] = test: as §2, with “at 5” for “at 10”; assay type: functional
# Mus musculus [12] = test: Anti inflammatory activity in CD-1 mouse assessed as reduction in zymosan-induced PGE2 by measuring PGE2 level in peritoneal exudates at 5 mg/kg, ip preincubated for 30 mins followed by zymosan addition measured after 30 mins by enzyme immunoassay (reference value: 10.5 +/- 1.34 ng/ml); assay type: functional
SMILES,IC50 [1] [µM],Activity [2] [%],IC50 (Prostaglandin E synthase) [µM],IC50 [3] [µM],Activity (Neutrophil),also measured
COc1c(CC=C(C)C)c(O)c(C(CC(C)C)c2c(O)c(CC=C(C)C)c(O)c(C(C)=O)c2O)c(O)c1C(C)=O (configuration not stated),2.3,< 50,1.1,2.7,Non-Toxic,–
CC(=O)c1c(O)cc(O)c(C(CC(C)C)c2c(O)cc(O)c(C(C)=O)c2O)c1O,6.3,< 50,1,1.7,Non-Toxic,–
COc1c(CC=C(C)C)c(O)c(C(CC(C)C)c2c(O)c3c(c(C(C)=O)c2O)OC(C)(C)C(O)C3)c(O)c1C(C)=O (configuration not stated),5.3,< 50,2.7,7.3,Non-Toxic,–
COc1c(CC=C(C)C)c(O)c(C(CC(C)C)c2c(O)c(C(C)=O)c(O)c3c2OC(C)(C)C(O)C3)c(O)c1C(C)=O (configuration not stated),5,< 50,1.9,2,Non-Toxic,–
COc1ccc2c(c1)c(CC(=O)O)c(C)n2C(=O)c1ccc(Cl)cc1 [INDOMETHACIN],–,–,–,–,–,Activity (Mus musculus [11]): 2.08 ×10⁶ No_unit; Activity (Mus musculus [12]): 3.52 ng/mL
CC(c1cc2ccccc2s1)N(O)C(N)=O (configuration not stated) [ZILEUTON],–,–,–,–,–,Activity (Mus musculus [6]): 65 ng/mL
CC(=O)c1c(O)c(CC=C(C)C)c(O)c(C(CC(C)C)c2c(O)c(CC=C(C)C)c(O)c(C(C)=O)c2O)c1O,> 10,> 50,> 10,> 10,Non-Toxic,–

# Second part, led by results:
IC50 [1] [µM],Activity [2] [%],IC50 (Prostaglandin E synthase) [µM],IC50 [3] [µM],SMILES,Activity (Neutrophil),also measured
> 10,< 50,1.2,2.4,CC(=O)c1c(O)c(C(CC(C)C)c2c(O)c3c(c(C(C)=O)c2O)OC(C)(C)C=C3)c(O)c2c1OC(C)(C)C=C2,Non-Toxic,–
1.4,< 50,3.5,1,CC(=O)c1c(O)cc(O)c(C/C=C(\C)CCC=C(C)C)c1O,Non-Toxic,Activity (Mus musculus [4]): 5 ×10⁶ No_unit; Activity (Mus musculus [5]): 38%; Activity (Mus musculus [6]): 57.3 ng/mL; Activity (Mus musculus [7]): 11.3 ng/mL; inhibition [8]: Active; inhibition [9]: inactive; Activity (Mus musculus [10]): 32%
7.3,< 50,1.3,5.3,COc1c(CC=C(C)C)c(O)c(C(CC(C)C)c2c(O)c(C(C)=O)c(O)c3c2OC(C(C)(C)O)C3)c(O)c1C(C)=O (configuration not stated) [ACROFOLIONE A],Non-Toxic,–
–,–,> 10,–,CC(=O)c1c(O)cc(O)c(CC=C(C)C)c1O,Non-Toxic,–
4.5,< 50,1.1,> 10,COc1c(CC=C(C)C)c(O)c(C(CC(C)C)c2c(O)c3c(c(C(C)=O)c2O)OC(C(C)(C)O)C3)c(O)c1C(C)=O (configuration not stated),Non-Toxic,–
> 10,< 50,4.2,6,COc1c(CC=C(C)C)c(O)c(C(CC(C)C)c2c(O)c3c(c(C(C)=O)c2O)OC(C)(C)C=C3)c(O)c1C(C)=O (configuration not stated),Non-Toxic,–
5,< 50,> 10,> 10,C=C(C)C1Cc2c(O)c(C(CC(C)C)c3c(O)c4c(c(C(C)=O)c3O)OC(C(=C)C)C4)c(O)c(C(C)=O)c2O1 (configuration not stated),Non-Toxic,–
6.3,< 50,1.1,2.5,C=C(C)[C@@H](O)Cc1c(O)c(C(C)=O)c(O)c(C(CC(C)C)c2c(O)c(CC=C(C)C)c(OC)c(C(C)=O)c2O)c1O (some centres not stated),Non-Toxic,–
> 10,< 50,5.34,3.6,CC(=O)c1c(O)c(C/C=C(/C)CCC=C(C)C)c(O)c(C(CC(C)C)c2c(O)c(C/C=C(\C)CCC=C(C)C)c(O)c(C(C)=O)c2O)c1O (configuration not stated),Non-Toxic,–
